# Assay results: ChEMBL document CHEMBL4043264, “Design, synthesis, X-ray studies, and biological evaluation of novel macrocyclic HIV-1 protease inhibitors involving the P1'-P2' ligands” (Bioorg Med Chem Lett, 2017)
# pIC50, pKi: −log10 of the molar value.
# Legend:
# [1] = test system: Human immunodeficiency virus 1; test: Antiviral activity against HIV-1 harboring protease I50V mutant; format: functional
# [2] = Ratio of IC50 for darunavir-resistant HIV1 harboring protease L10I/I15V/K20R/L24I/V32I/M36I/M46L/L63P/V82A/L89M mutant infected in human MT4 cells to IC50 for wild type HIV1 NL4-3 infected in human MT4 cells; format: functional
# [3] = Inhibition of HIV-1 protease using fluorogenic substrate by fluorescence assay; design: species or system Human immunodeficiency virus 1
# [4] = test system: Human immunodeficiency virus 1; test: Anti-viral activity against HIV-1 LAI infected in human MT2 cells assessed as reduction in p24 Gag protein production; format: functional, cell-based; conditions: Human immunodeficiency virus 1, M:B_Lai
# [5] = test system: Human immunodeficiency virus 1; test: Antiviral activity against wild type HIV-1 NL4-3 infected in human MT4 cells assessed as reduction in p24 Gag protein production; format: functional, cell-based; conditions: Human immunodeficiency virus 1, NL4-3, MT4
# [6] = test system: Human immunodeficiency virus 1; test: Antiviral activity against darunavir-resistant HIV1 harboring protease L10I/[…]K20R/L24I/V32I/M36I/M46L/L63P/V82A/L89M mutant infected in human MT4 cells assessed as reduction in p24 Gag protein production; format: functional, cell-based; conditions: Human immunodeficiency virus 1, MT4
# Summary of the method: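 MT-4 cells (1×10^4) infected with 50 TCID₅₀ of wild-type HIV-1 NL4-3 or the DRV-resistant variant HIV-1 DRV^R P20 (protease L10I/I15V/K20R/L24I/V32I/M36I/M46L/L63P/V82A/L89M). Cells then cultured with various concentrations of each protease inhibitor. IC50 determined from p24 assay. Each assay run in triplicate. Values are means of three independent experiments, with fold-change relative to wild type.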
# [7] = Inhibition of wild-type HIV-1 protease; design: species or system Human immunodeficiency virus 1
Compound,pKi [3],pIC50 [4],also measured
CC(C)CN(C[C@@H](O)[C@H](Cc1ccccc1)NC(=O)O[C@H]1CO[C@H]2OCC[C@H]21)S(=O)(=O)c1ccc(N)cc1,–,–,pIC50 [1]: 8.80
Nc1ccc2c(c1)COCCCCCCCN(C[C@@H](O)[C@H](Cc1ccccc1)NC(=O)O[C@H]1CO[C@H]3OCC[C@H]31)S2(=O)=O,10.85,8.70,Ratio IC50 [2]: 13; pIC50 [5]: 8.82; pIC50 [6]: 7.70
COc1ccc2c(c1)OCCCCCOCCN(C[C@@H](O)[C@H](Cc1ccccc1)NC(=O)O[C@H]1CO[C@H]3OCC[C@H]31)S2(=O)=O,8.38,–,–
COc1ccc2c(c1)OCC/C=C/CN1C(=O)CC[C@@H]1CN(C[C@@H](O)[C@H](Cc1ccccc1)NC(=O)O[C@H]1CO[C@H]3OCC[C@H]31)S2(=O)=O,9.33,6.75,–
COc1ccc2c(c1)COC/C=C\CCCCCN(C[C@@H](O)[C@H](Cc1ccccc1)NC(=O)O[C@H]1CO[C@H]3OCC[C@H]31)S2(=O)=O,9.19,–,–
COc1ccc2c(c1)OCCCCCCN(S(C)(=O)=O)CCN(C[C@@H](O)[C@H](Cc1ccccc1)NC(=O)O[C@H]1CO[C@H]3OCC[C@H]31)S2(=O)=O,7.88,–,–
COc1ccc2c(c1)COCCCCCCCN(C[C@@H](O)[C@H](Cc1ccccc1)NC(=O)O[C@H]1CO[C@H]3OCC[C@H]31)S2(=O)=O,10.21,8.28,Ratio IC50 [2]: 67; pIC50 [5]: 8.44; pIC50 [6]: 6.62
COc1ccc2c(c1)COC/C=C\CCCCN(C[C@@H](O)[C@H](Cc1ccccc1)NC(=O)O[C@H]1CO[C@H]3OCC[C@H]31)S2(=O)=O,10.54,7.27,–
COc1ccc2c(c1)OCCCCCN1C(=O)CC[C@H]1CN(C[C@@H](O)[C@H](Cc1ccccc1)NC(=O)O[C@H]1CO[C@H]3OCC[C@H]31)S2(=O)=O,7.57,< 6.00,–
COc1ccc2c(c1)COCCCCCCCCN(C[C@@H](O)[C@H](Cc1ccccc1)NC(=O)O[C@H]1CO[C@H]3OCC[C@H]31)S2(=O)=O,10.21,7.51,–
COc1ccc2c(c1)OCCCCCN1C(=O)CC[C@@H]1CN(C[C@@H](O)[C@H](Cc1ccccc1)NC(=O)O[C@H]1CO[C@H]3OCC[C@H]31)S2(=O)=O,9.34,6.91,–
COc1ccc2c(c1)COC/C=C/CCCCN(C[C@@H](O)[C@H](Cc1ccccc1)NC(=O)O[C@H]1CO[C@H]3OCC[C@H]31)S2(=O)=O,10.82,7.34,–
COc1ccc2c(c1)OCCCCCN(S(C)(=O)=O)CCN(C[C@@H](O)[C@H](Cc1ccccc1)NC(=O)O[C@H]1CO[C@H]3OCC[C@H]31)S2(=O)=O,7.48,–,–
COc1ccc2c(c1)OCCCCCCOCCN(C[C@@H](O)[C@H](Cc1ccccc1)NC(=O)O[C@H]1CO[C@H]3OCC[C@H]31)S2(=O)=O,8.01,< 6.00,–
COc1ccc2c(c1)OCC/C=C\CN1C(=O)CC[C@@H]1CN(C[C@@H](O)[C@H](Cc1ccccc1)NC(=O)O[C@H]1CO[C@H]3OCC[C@H]31)S2(=O)=O,7.88,7.66,–
COc1ccc2c(c1)COC/C=C/CCCCCN(C[C@@H](O)[C@H](Cc1ccccc1)NC(=O)O[C@H]1CO[C@H]3OCC[C@H]31)S2(=O)=O,9.26,–,–
COc1ccc(S(=O)(=O)N(CC(C)C)C[C@@H](O)[C@H](Cc2ccccc2)NC(=O)O[C@H]2CO[C@H]3OCC[C@H]32)cc1,–,–,pKi [7]: 10.85; pIC50 [1]: 8.92
